# Data taken from ChEMBL document CHEMBL4251593, “Nontoxic combretafuranone analogues with high in vitro antibacterial activity” (Eur J Med Chem, 2018).
# How the values were obtained:
# [1] = test system: Klebsiella pneumoniae; assay: Antibacterial activity against Klebsiella pneumoniae HK14368/08 clinical isolate after 24 hrs by microdilution assay; type: functional; settings: HK14368/08, 24 h
# [2] = test system: Enterococcus sp.; assay: Antibacterial activity against Enterococcus sp. HK14365/08 clinical isolate after 24 hrs by microdilution assay; type: functional; settings: HK14365/08, 24 h
# [3] = test system: MCF7; assay: Cytotoxicity against human MCF7 cells assessed as reduction in cell viability after 48 hrs by ATPlite-based luminescent assay; settings: MCF7, 48 h
# [4] = test system: TERT-RPE1; assay: Induction of apoptosis in human RPE1 cells assessed as caspase 3/7 activity after 24 hrs by caspase-glo luminescent assay; type: cell-based; settings: RPE-1, 24 h
# In short: (§1)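 Cells were seeded at 500 per well in their growth media and exposed to 12 concentrations from 40 µM to 1 nM, delivered from DMSO, in triplicate. After 24 h, caspase-3/7 activity was read by Caspase-Glo luminescence. Data were normalized and ED50 was fitted by variable-slope nonlinear regression.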
# [5] = test system: HL-60; assay: Induction of apoptosis in human HL60 cells assessed as caspase 3/7 activity after 24 hrs by caspase-glo luminescent assay; type: cell-based; settings: HL-60, 24 h; in short: as §1
# [6] = test system: Klebsiella pneumoniae; assay: Antibacterial activity against Klebsiella pneumoniae HK11750/08 clinical isolate after 24 hrs by microdilution assay; type: functional; settings: HK11750/08, 24 h
# [7] = test system: Staphylococcus aureus; assay: Antibacterial activity against Staphylococcus aureus ATCC 6538 after 48 hrs by microdilution assay; type: functional; settings: ATCC 6538, 48 h
# [8] = test system: Escherichia coli; assay: Antibacterial activity against Escherichia coli ATCC 8739 after 24 hrs by microdilution assay; type: functional; settings: ATCC 8739, 24 h
# In short: (§2)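 Broth microdilution in Mueller-Hinton medium buffered to pH 7.4 (±0.2), with DMSO as diluent at no more than 2% final. Compounds were tested as 2-fold serial dilutions from 2000 to 0.488 µmol/l. The inoculum was 0.5 McFarland (1.5×10^8 cfu/ml). Plates were held at 37 °C and read visually at 24 and 48 h. MIC was taken as 95% growth inhibition versus control, determined twice in duplicate.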
# [9] = test system: K562; assay: Cytotoxicity against human K562 cells assessed as reduction in cell viability after 48 hrs by ATPlite-based luminescent assay; settings: K562, 48 h
# In short: (§3)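 Cells were grown […] with 10% FBS, glutamax, NEAA and pen/strep at 37 °C, 5% CO2. Media were DMEM for RPE-1, HepG2 and BJ (BJ plus 10 ng/ml bFGF), F-12K for PC3, and IMDM for K562/HL-60. Cells were seeded at 500 per well and dosed from DMSO at 12 concentrations, 40 µM to 1 nM, in triplicate. After 48 h, intracellular ATP was read by luminescence. ED50 was obtained by variable-slope nonlinear regression.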
# [10] = test system: Klebsiella pneumoniae; assay: Antibacterial activity against Klebsiella pneumoniae HK11750/08 clinical isolate after 48 hrs by microdilution assay; type: functional; settings: HK11750/08, 48 h
# [11] = test system: Staphylococcus epidermidis; assay: Antibacterial activity against Staphylococcus epidermidis HK6966/08 clinical isolate after 24 hrs by microdilution assay; type: functional; settings: HK6966/08, 24 h
# [12] = test system: Staphylococcus aureus; assay: Antibacterial activity against Staphylococcus aureus ATCC 6538 after 24 hrs by microdilution assay; type: functional; settings: ATCC 6538, 24 h
# [13] = test system: Escherichia coli; assay: Antibacterial activity against Escherichia coli ATCC 8739 after 48 hrs by microdilution assay; type: functional; settings: ATCC 8739, 48 h; in short: as §2
# [14] = test system: Klebsiella pneumoniae; assay: Antibacterial activity against Klebsiella pneumoniae HK14368/08 clinical isolate after 48 hrs by microdilution assay; type: functional; settings: HK14368/08, 48 h
# [15] = test system: HepG2; assay: Cytotoxicity against human HepG2 cells assessed as reduction in cell viability after 48 hrs by ATPlite-based luminescent assay; settings: HepG2, 48 h; in short: as §3
# [16] = test system: Staphylococcus aureus; assay: Antibacterial activity against methicillin-resistant Staphylococcus aureus HK5996/08 clinical isolate after 48 hrs by microdilution assay; type: functional; settings: HK5996/08, 48 h
# [17] = test system: Staphylococcus aureus; assay: Antibacterial activity against methicillin-resistant Staphylococcus aureus HK5996/08 clinical isolate after 24 hrs by microdilution assay; type: functional; settings: HK5996/08, 24 h
# [18] = test system: BJ; assay: Cytotoxicity against human BJ cells assessed as reduction in cell viability after 48 hrs by ATPlite-based luminescent assay; in short: as §3
# [19] = test system: PC-3; assay: Cytotoxicity against human PC3 cells assessed as reduction in cell viability after 48 hrs by ATPlite-based luminescent assay; settings: PC-3, 48 h; in short: as §3
# [20] = test system: Pseudomonas aeruginosa; assay: Antibacterial activity against Pseudomonas aeruginosa ATCC 9027 after 48 hrs by microdilution assay; type: functional; settings: ATCC 9027, 48 h; in short: as §2
# [21] = test system: K562; assay: Induction of apoptosis in human K562 cells assessed as caspase 3/7 activity after 24 hrs by caspase-glo luminescent assay; type: cell-based; settings: K562, 24 h; in short: as §1
# [22] = test system: Staphylococcus epidermidis; assay: Antibacterial activity against Staphylococcus epidermidis HK6966/08 clinical isolate after 48 hrs by microdilution assay; type: functional; settings: HK6966/08, 48 h
# [23] = test system: Pseudomonas aeruginosa; assay: Antibacterial activity against Pseudomonas aeruginosa ATCC 9027 after 24 hrs by microdilution assay; type: functional; settings: ATCC 9027, 24 h; in short: as §2
# [24] = test system: PC-3; assay: Induction of apoptosis in human PC3 cells assessed as caspase 3/7 activity after 24 hrs by caspase-glo luminescent assay; type: cell-based; settings: PC-3, 24 h; in short: as §1
# [25] = test system: HL-60; assay: Cytotoxicity against human HL60 cells assessed as reduction in cell viability after 48 hrs by ATPlite-based luminescent assay; settings: HL-60, 48 h; in short: as §3
# [26] = test system: TERT-RPE1; assay: Cytotoxicity against human RPE1 cells assessed as reduction in cell viability after 48 hrs by ATPlite-based luminescent assay; settings: RPE-1, 48 h; in short: as §3
# [27] = test system: HepG2; assay: Induction of apoptosis in human HepG2 cells assessed as caspase 3/7 activity after 24 hrs by caspase-glo luminescent assay; type: cell-based; settings: HepG2, 24 h; in short: as §1
# [28] = test system: Enterococcus sp.; assay: Antibacterial activity against Enterococcus sp. HK14365/08 clinical isolate after 48 hrs by microdilution assay; type: functional; settings: HK14365/08, 48 h
Structure (SMILES),MIC95 [1],MIC95 [2],IC50 [3],IC50 [4],IC50 [5],MIC95 [6],MIC95 [7],MIC95 [8],IC50 [9],MIC95 [10],MIC95 [11],MIC95 [12],MIC95 [13],MIC95 [14],IC50 [15],MIC95 [16],MIC95 [17],IC50 [18],IC50 [19],MIC95 [20],other results
Cc1ccc(C2=C(c3cccc(Cl)c3)C(=O)OC2)cc1,> 500 µM,> 500 µM,> 40 µM,> 40 µM,> 40 µM,> 500 µM,1.95 µM,> 500 µM,0.21 µM,> 500 µM,15.6 µM,1.95 µM,> 500 µM,> 500 µM,> 40 µM,15.6 µM,15.6 µM,> 40 µM,> 40 µM,> 500 µM,IC50 [21]: > 40 µM; MIC95 [22]: 15.6 µM; MIC95 [23]: > 500 µM; IC50 [24]: > 40 µM; IC50 [25]: 0.48 µM; IC50 [26]: 0.88 µM; IC50 [27]: > 40 µM; MIC95 [28]: > 500 µM
COc1ccc(C2=C(c3c(Cl)cccc3Cl)C(=O)OC2)cc1,> 500 µM,> 500 µM,> 40 µM,> 40 µM,12.5 µM,> 500 µM,125 µM,> 500 µM,14.4 µM,> 500 µM,125 µM,62.5 µM,> 500 µM,> 500 µM,> 40 µM,> 500 µM,> 500 µM,> 40 µM,> 40 µM,> 500 µM,IC50 [21]: 16.2 µM; MIC95 [22]: 250 µM; MIC95 [23]: > 500 µM; IC50 [24]: > 40 µM; IC50 [25]: 15.1 µM; IC50 [26]: > 40 µM; IC50 [27]: > 40 µM; MIC95 [28]: > 500 µM
COc1ccc(C2=C(c3ccc(OC)c(OC)c3)COC2=O)cc1,> 125 µM,> 125 µM,> 40 µM,> 40 µM,> 40 µM,> 125 µM,> 125 µM,> 125 µM,> 40 µM,> 125 µM,> 125 µM,> 125 µM,> 125 µM,> 125 µM,> 40 µM,> 125 µM,> 125 µM,> 40 µM,15.9 µM,> 125 µM,IC50 [21]: > 40 µM; MIC95 [22]: > 125 µM; MIC95 [23]: > 125 µM; IC50 [24]: > 40 µM; IC50 [25]: > 40 µM; IC50 [26]: > 40 µM; IC50 [27]: > 40 µM; MIC95 [28]: > 125 µM
COc1ccc(C2=C(c3ccc(S(C)(=O)=O)cc3)COC2=O)cc1,> 500 µM,> 500 µM,> 40 µM,> 40 µM,> 40 µM,> 500 µM,> 500 µM,> 500 µM,> 40 µM,> 500 µM,> 500 µM,> 500 µM,> 500 µM,> 500 µM,> 40 µM,> 500 µM,> 500 µM,> 40 µM,> 40 µM,> 500 µM,IC50 [21]: > 40 µM; MIC95 [22]: > 500 µM; MIC95 [23]: > 500 µM; IC50 [24]: > 40 µM; IC50 [25]: > 40 µM; IC50 [26]: > 40 µM; IC50 [27]: > 40 µM; MIC95 [28]: > 500 µM
O=C1OCC(c2ccc(C(F)(F)F)cc2)=C1c1ccncc1,> 500 µM,> 500 µM,> 40 µM,> 40 µM,> 40 µM,> 500 µM,> 500 µM,> 500 µM,> 40 µM,> 500 µM,250 µM,> 500 µM,> 500 µM,> 500 µM,> 40 µM,500 µM,500 µM,> 40 µM,> 40 µM,> 500 µM,IC50 [21]: > 40 µM; MIC95 [22]: 250 µM; MIC95 [23]: > 500 µM; IC50 [24]: > 40 µM; IC50 [25]: > 40 µM; IC50 [26]: > 40 µM; IC50 [27]: > 40 µM; MIC95 [28]: > 500 µM
O=C1OCC(c2ccccc2)=C1c1ccc(F)cc1,> 500 µM,> 500 µM,> 40 µM,> 40 µM,> 40 µM,> 500 µM,15.6 µM,> 500 µM,> 40 µM,> 500 µM,125 µM,15.6 µM,> 500 µM,> 500 µM,> 40 µM,125 µM,125 µM,> 40 µM,> 40 µM,> 500 µM,IC50 [21]: > 40 µM; MIC95 [22]: 125 µM; MIC95 [23]: > 500 µM; IC50 [24]: > 40 µM; IC50 [25]: > 40 µM; IC50 [26]: > 40 µM; IC50 [27]: > 40 µM; MIC95 [28]: > 500 µM
